Reference: ChEMBL document CHEMBL4673249, “Anticancer Effects of Honokiol via Mitochondrial Dysfunction Are Strongly Enhanced by the Mitochondria-Targeting Carrier Berberine” (J Med Chem, 2020)
Calls of active or inactive are those of the source. The calls are words filed in the database; no cut-off is given here.

What was measured:
HT-29 = test: Induction of morphological changes in human HT29 cells assessed as accumulation of cytoplasmic vacuoles at 4 uM after 24 hrs by optical microscopic method; assay type: functional, cell-based
Procedure, shortened: (§1)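 Cells grown at 37 °C, 5% CO2 in media with 10% FBS and penicillin/streptomycin, then treated with compound. Cytoplasmic vacuoles judged by optical microscopy. Time course at 4 μM, or 10 h exposure across increasing concentrations.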

HepG2 [1] = test: Induction of apoptosis in human HepG2 cells assessed as decrease in pro-caspase 12 protein expression at 1 to 4 uM after 24 hrs by Western blot analysis; assay type: functional, cell-based; settings: dose 1-4 µM
Procedure, shortened: (§2)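 HepG2 cells lysed in RIPA on ice for 20 min; protein measured by BCA. Lysates run on 10% SDS-PAGE and transferred to PVDF. Membranes blocked in 5% nonfat milk/TBST for 2 h, incubated with primary antibodies overnight at 4 °C, then HRP secondary antibody; bands detected by ECL.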

A2780 = test: Induction of morphological changes in human A2780 cells assessed as accumulation of cytoplasmic vacuoles at 4 uM after 24 hrs by optical microscopic method; assay type: functional, cell-based
A549 = test: Antiproliferative activity against human A549 cells assessed as reduction in cell viability after 48 hrs by MTT assay; assay type: functional, cell-based; settings: A549, 48 h
Procedure, shortened: (§3)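 Cell lines grown at 37 °C in 5% CO2: A2780, A549, HL7702 and PC3 in RPMI 1640; HT29 in McCoy's 5A; HepG2 and PANC-1 in DMEM; all media with 10% FBS and penicillin/streptomycin. Cells seeded and left overnight, then exposed to compound for 48 h. MTT (5 mg/mL solution) added for 4 h at 37 °C, formazan dissolved in DMSO, absorbance read at 570 nm. IC50 taken from viability; run in triplicate.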

HepG2 [2] = test: Induction of apoptosis in human HepG2 cells after 24 hrs by annexin V/propidium iodide staining based flow cytometric analysis; assay type: functional, cell-based; settings: dose 1-4 µM
HepG2 [3] = test: Induction of apoptosis in human HepG2 cells assessed as viable cells at 4 uM after 24 hrs by annexin V/propidium iodide staining based flow cytometric analysis (reference value: 95.3%); assay type: functional; settings: read-out: Activity
HepG2 [4] = test: Induction of apoptosis in human HepG2 cells assessed as increase in cleaved-caspase 3 protein expression at 1 to 4 uM after 24 hrs by Western blot analysis; assay type: functional, cell-based; settings: dose 1-4 µM; procedure, shortened: as §2
HepG2 [5] = test: Antiproliferative activity against human HepG2 cells assessed as reduction in cell viability after 48 hrs by MTT assay; assay type: functional, cell-based; settings: HepG2, 48 h; procedure, shortened: as §3
HepG2 [6] = test: Induction of apoptosis in human HepG2 cells assessed as early apoptotic cells at 4 uM after 24 hrs by annexin V/propidium iodide staining based flow cytometric analysis (reference value: 1.29%); assay type: functional
L02 [7] = test: Antiproliferative activity against human L02 cells assessed as reduction in cell viability after 48 hrs by MTT assay; assay type: cell-based; settings: L02, 48 h; procedure, shortened: as §3
HepG2 [8] = test: Induction of ROS generation in human HepG2 cells after 24 hrs by DCFH-DA staining based flow cytometric analysis; assay type: functional, cell-based
Procedure, shortened: (§4)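 HepG2 cells treated for the stated time, then loaded with 10 μM DCFH-DA in FBS-free medium for 30 min in the dark. Washed twice with PBS, trypsinized, pelleted at 1200 rpm for 5 min, resuspended in PBS and read by flow cytometry. Kit Rosup reagent served as positive agent.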

HepG2 [9] = test: Induction of morphological changes in human HepG2 cells assessed as accumulation of vacuoles at 3 uM after 24 hrs in presence of Nec-1 by microscopic method; assay type: functional, cell-based
Procedure, shortened: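 HepG2 cells pretreated with necrostatin-1 (30 μM, 2 h), then exposed to 3 μM compound. Vacuoles imaged by optical microscopy after 24 h.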

HepG2 [10] = test: Induction of mitochondrial morphological changes in human HepG2 cells assessed as dilation of mitochondria at 3 uM measured after 12 hrs by MitoTracker red CMXRos by confocal microscopic method; assay type: functional, cell-based
Procedure, shortened: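 HepG2 cells stained with MitoTracker Red CMXRos; fluorescence and phase-contrast images taken by laser confocal microscopy.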

HepG2 [11] = test: Induction of apoptosis in human HepG2 cells assessed as necrotic cells at 4 uM after 24 hrs by annexin V/propidium iodide staining based flow cytometric analysis (reference value: 0.11%); assay type: functional
HepG2 [12] = test: Induction of morphological changes in human HepG2 cells assessed as accumulation of vacuoles at 3 uM after 24 hrs in presence of CQ by microscopic method; assay type: functional, cell-based
Procedure, shortened: (§5)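 HepG2 cells given 3 μM compound for 24 h with chloroquine (10 μM) or 3-methyladenine (1 mM). Vacuolization and viability examined, viability by MTT.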

HepG2 [13] = test: Induction of apoptosis in human HepG2 cells assessed as viable cells at 1 uM after 24 hrs by annexin V/propidium iodide staining based flow cytometric analysis (reference value: 95.3%); assay type: functional; settings: read-out: Activity
HepG2 [14] = test: Induction of apoptosis in human HepG2 cells assessed as increase in cleaved-caspase 9 protein expression at 1 to 4 uM after 24 hrs by Western blot analysis; assay type: functional, cell-based; settings: dose 1-4 µM; procedure, shortened: as §2
HepG2 [15] = test: Induction of apoptosis in human HepG2 cells assessed as necrotic cells at 1 uM after 24 hrs by annexin V/propidium iodide staining based flow cytometric analysis (reference value: 0.11%); assay type: functional
HepG2 [16] = test: Induction of apoptosis in human HepG2 cells assessed as necrotic cells at 4 uM after 24 hrs in presence of z-VAD-fmk by annexin V/propidium iodide staining based flow cytometric analysis (reference value: 0.12%); assay type: functional
L02 [17] = test: Induction of morphological changes in human L02 cells assessed as accumulation of cytoplasmic vacuoles at 4 uM after 24 hrs by optical microscopic method; assay type: cell-based; settings: l02, 24 h; procedure, shortened: as §1
HepG2 [18] = test: Induction of morphological changes in human HepG2 cells assessed as accumulation of vacuoles at 3 uM after 24 hrs in presence of 3-MA by microscopic method; assay type: functional, cell-based; procedure, shortened: as §5
HepG2 [19] = test: Induction of mitochondrial morphological changes in human HepG2 cells assessed as dilation of mitochondria by measuring vacuoles at 3 uM measured up to 30 hrs […] by TEM analysis; assay type: functional, cell-based; settings: time hrs <=30
Procedure, shortened: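 HepG2 cells given 3 μM for 15 h or 30 h, then fixed in 2.5% glutaraldehyde at 4 °C overnight. Dehydrated through graded alcohols, embedded in resin and examined by transmission electron microscopy.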

HepG2 [20] = test: Induction of ROS generation in human HepG2 cells at 2 uM measured up to 24 hrs by DCFH-DA staining based flow cytometric analysis; assay type: functional, cell-based; settings: time hrs <=24; procedure, shortened: as §4
HepG2 [21] = test: Induction of apoptosis in human HepG2 cells assessed as late apoptotic cells at 1 uM after 24 hrs by annexin V/propidium iodide staining based flow cytometric analysis (reference value: 3.22%); assay type: functional
[22] = Drug uptake in human HepG2 cells mitochondria at 5 uM after 12 hrs by HPLC analysis; assay type: ADME; settings: hepg2, 12 h
Procedure, shortened: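 HepG2 cells given 5 μM for 12 h, then homogenized in mitochondrial extraction reagent. Spun at 600 g, 4 °C, 10 min; supernatant spun again at 11000 g, 4 °C, 10 min, and the pellet taken as mitochondria. Drug content by HPLC on a C18 column with methanol–0.1% acetic acid (80:20), detection at 265 nm. Run thrice.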

HepG2 [23] = test: Induction of autophagy in human HepG2 cells assessed as effect on LC3-2 protein expression at 3 uM after 24 hrs by Western blot analysis; assay type: functional, cell-based; procedure, shortened: as §2

In the case of `C=CCc1ccc(O)c(-c2ccc(OCCCCCc3c4[n+](cc5c(OC)c(OC)ccc35)CCc3cc5c(cc3-4)OCO5)c(CC=C)c2)c1.[I-]`, the Activity (HT-29) is reported as “Active”, the Activity (HepG2 [1]) is reported as “Active” and the Activity (A2780) is reported as “Active”. The IC50 (A549) was 3 µM, the Activity (HepG2 [2]) was “Dose-dependent effect” and the viability at 4 µM (HepG2 [3]) was 73.3%. The Activity (HepG2 [4]) was “Active”, the IC50 (HepG2 [5]) was 1.63 µM and the Activity (HepG2 [6]) was 7.91%. For the same compound, the IC50 (L02 [7]) was 4.61 µM, the Activity (HepG2 [8]) was “Dose-dependent effect” and the Activity (HepG2 [9]) was “Active”. The Activity (HepG2 [10]) was “Active”, the Activity (HepG2 [11]) was 0.41% and the Activity (HepG2 [12]) was “Active”. For the same compound, the viability at 1 µM (HepG2 [13]) was 93.3%, the Activity (HepG2 [14]) was “Active” and the Activity (HepG2 [15]) was 0.2%. For the same compound, the Activity (HepG2 [16]) was 0.57%, the Activity (L02 [17]) was “Active” and the Activity (HepG2 [18]) was “Active”. The Activity (HepG2 [19]) was “Active”, the Activity (HepG2 [20]) was “Active” and the Activity (HepG2 [21]) was 3.21%. For the same compound, the Drug uptake [22] was 66.3 µM and the Activity (HepG2 [23]) was “inactive”.
